The text below walks through data of ChEMBL document CHEMBL3865803, “Bicyclic octahydrocyclohepta[b]pyrrol-4(1H)one derivatives as novel selective anti-hepatitis C virus agents” (Eur J Med Chem, 2016).

Some results are limits rather than exact numbers.

For data set [1], the system named is Hepatitis C virus. The data set can be described thus: Antiviral activity against HCV genotype 2a infected in human Huh7.5-FGR-JC1-Rluc2A replicon cells assessed as inhibition of viral RNA replication at 50 uM measured after 48 hrs by luciferase reporter gene assay relative to control. Conditions: Huh-7, 48 h. It is filed as functional, Hepacivirus hominis. The method in brief: (§1)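 Replicon cells (gt1b firefly luciferase; gt2a Renilla luciferase) in DMEM/10% FBS with G418, ~1 × 10^4 cells/well, dosed 12 h after seeding with 50 µM compound or DMSO (1% final) for 48 h at 37 °C. Cells were PBS-washed and luciferase read; % inhibition was taken versus DMSO-treated cells, mean±SD, n=3.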
On the technique in general: Replicon systems follow genome replication, usually without infectious particles.

The nature of data set [2]: Selectivity index, ratio of CC50 for human Huh7.5 cells to EC50 for HCV genotype 1b infected in human Huh7/Rep-Feo1b replicon cells. On the set-up: species or system Huh-7.
Data set [3] concerns Hepatitis C virus. The data set can be described thus: Antiviral activity against HCV genotype 1b infected in human Huh7/Rep-Feo1b replicon cells assessed as inhibition of viral RNA replication at 50 uM measured after 48 hrs by luciferase reporter gene assay relative to control. The note with it: Huh-7, 48 h. The data set is classed as functional, Hepacivirus hominis. An outline of the steps:
as §1

The test system of data set [4] is Hepatitis C virus. The data set can be described thus: Antiviral activity against HCV genotype 1b infected in human Huh7/Rep-Feo1b replicon cells assessed as inhibition of viral RNA replication measured after 48 hrs by luciferase reporter gene assay. It is filed as functional, cell-based, Hepacivirus hominis. Conditions: Huh-7, 48 h. The method in brief:
(§2)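 EC50 from concentration-response in replicon cells (gt1b firefly, gt2a Renilla luciferase reporter) maintained with G418. Compound added 12 h post-seeding (~1 × 10^4 cells/well), 48 h exposure, DMSO 1% final. Luciferase was compared with DMSO controls; the value is the mean ± SD of three independent 8-12 point quarter-log dilution series, calculated with CalcuSyn.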

A short description of data set [5]: Cytotoxicity against human Huh7.5 cells measured after 48 hrs by MTS assay. The data set is classed as toxicity, cell-based, Huh-7. Conditions: for CC50 at 48 h: Huh7.5 cells; for Activity: huh-7, 48 h. An outline of the steps: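 Parental Huh7.5 cells were treated 12 h after seeding with 8-10 dilutions of compound or DMSO (1% final) for 48 h at 37 °C. Viability was read by MTS bioreduction to formazan. CC50 is the concentration halving the MTS signal, mean ± SD of three independent experiments.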
On the technique in general: Formazan colour is commonly taken as a measure of viable cells.

Data set [6] in a line: Selectivity index, ratio of CC50 for human Huh7.5 cells to EC50 for HCV genotype 2a infected in human Huh7.5-FGR-JC1-Rluc2A replicon cells. Set-up: species or system Huh-7.
The test system of data set [7] is Hepatitis C virus. The data set can be described thus: Antiviral activity against HCV genotype 2a infected in human Huh7.5-FGR-JC1-Rluc2A replicon cells assessed as inhibition of viral RNA replication incubated for 48 hrs by luciferase reporter gene assay. The data set is classed as functional, cell-based, Hepacivirus hominis. Conditions: Huh-7, 48 h. The method in brief:
as §2

Data set [8] relates to Hepatitis C virus. The data set can be described thus: Antiviral activity against Hepatitis C virus genotype 1b infected in human MH14 cells assessed as inhibition of viral RNA replication after 48 hrs by quantitative RT-PCR analysis. It is filed as functional, cell-based. An outline of the steps:
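MH-14 cells carrying HCV subgenomic replicons, in 12-well plates, were treated with a range of concentrations or DMSO 12 h after seeding. Cellular HCV RNA was quantified by qRT-PCR with HCV-specific primers, using β-actin primers as reference.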

As a reminder, the inhibition is the percentage by which the read-out fell short of the control. By EC50 is commonly meant the concentration needed to bring the measured effect to its halfway point. One may read the CC50 as the concentration giving 50% cytotoxicity. As to `CCOC(=O)[C@@H]1C[C@@H]2C(=O)CCCC[C@@H]2N1C(=O)c1ccccc1` (racemic), the inhibition at 50 µM in data set [1] was determined as 95%; in data set [3] it was 59%. In addition, the “Ratio CC50/EC50” value in data set [2] is reported as over 13.4; in data set [6], over 13.9. Further, the EC50 was found to be 14.9 µM in data set [4] and 14.3 µM in data set [7]. In data set [5], the half-maximal cytotoxic concentration (CC50) at 48 h is over 200 µM.
`CCOC(=O)[C@@H]1C[C@@H]2C(=O)CCCC[C@@H]2N1S(=O)(=O)c1ccc(C(C)(C)C)cc1` (racemic): the inhibition at 50 µM in data set [1] is 94%; in data set [3], 49%. Besides, the “Ratio CC50/EC50” value is reported as over 5.8 in data set [2] and over 15.4 in data set [6]. The values for the EC50 in data set [4] and in data set [7] were 34.4 µM and 13 µM, respectively. Also, the CC50 at 48 h in data set [5] was over 200 µM.
As to `O=C1CCCC[C@H]2[C@H]1[C@@H](c1ccccc1)CN2Cc1ccccc1` (racemic), the figures for the inhibition at 50 µM in data set [1] and in data set [3] were 96% and 71%, respectively. The “Ratio CC50/EC50” value in data set [2] is on record as 17.3; in data set [6] it was 29.2. For the same compound, the EC50 in data set [4] was found to be 7.7 µM; in data set [7], 4.6 µM. This compound yielded a CC50 at 48 h in data set [5] of 134 µM. The Activity in data set [5] was determined as 85%.
For the compound `CCOC(=O)[C@@H]1C[C@@H]2C(=O)CCCC[C@H]2N1S(=O)(=O)c1ccc(C)cc1` (racemic), the inhibition at 50 µM came out at 91% in data set [1] and 51% in data set [3]. Further, the figures for the “Ratio CC50/EC50” value in data set [2] and in data set [6] were 3.4 and 22.9, respectively. In addition, the EC50 in data set [4] was found to be 59.4 µM; in data set [7], 8.7 µM. The compound also gave a CC50 at 48 h in data set [5] of over 200 µM.
Turning to `CCOC(=O)[C@H]1C[C@H]2C(=O)CCCC[C@H]2N1S(=O)(=O)c1ccc(C)cc1` (racemic), the inhibition at 50 µM in data set [1] worked out at 84%; in data set [3], 89%. Moreover, the “Ratio CC50/EC50” value in data set [2] is recorded as over 28.2; in data set [6], over 32.8. Also, the EC50 in data set [4] was found to be 7.1 µM; in data set [7], 6.1 µM. Further, in data set [5], the CC50 at 48 h is over 200 µM. In data set [5], this compound gave an Activity of 77%.
In the case of `CCOC(=O)[C@@H]1C[C@]2(C)C(=O)CCCC[C@@H]2N1S(=O)(=O)c1ccc(C)cc1` (racemic), the values for the inhibition at 50 µM in data set [1] and in data set [3] were 76% and 50%, respectively. The “Ratio CC50/EC50” value in data set [2] was 4.1; in data set [6], 14.1. In addition, the EC50 in data set [4] was determined as 49.1 µM; in data set [7] it was 14.2 µM. The compound further gave a CC50 at 48 h in data set [5] of over 200 µM.
With `CCOC(=O)[C@@H]1C[C@@H]2/C(=N/O)CCCC[C@@H]2N1S(=O)(=O)c1ccc(C)cc1` (racemic), the inhibition at 50 µM was determined as 66% in data set [1] and 63% in data set [3]. Also, the figures for the “Ratio CC50/EC50” value in data set [2] and in data set [6] were 7.9 and 13.1, respectively. The EC50 in data set [4] was 25.3 µM; in data set [7], 15.3 µM. In data set [5], this compound displayed a CC50 at 48 h of over 200 µM.
Regarding `CCOC(=O)[C@@H]1C[C@@H]2/C(=N/Nc3ccccc3)CCCC[C@@H]2N1S(=O)(=O)c1ccc(C)cc1` (racemic), the inhibition at 50 µM in data set [1] amounted to 70%; in data set [3], 88%. For the same compound, the entries for the “Ratio CC50/EC50” value in data set [2] and in data set [6] were 112.4 and 44.2, respectively. The half-maximal effective concentration (EC50) was 1.8 µM in data set [4]; 4.5 µM in data set [7]; 3.82 µM in data set [8] (MH14, 48 h). The CC50 at 48 h in data set [5] is over 200 µM. Besides, in data set [8] (Hepacivirus hominis), the inhibition entry is “Dose-dependent effect”.
On to `CCOC(=O)[C@@H]1C[C@@H]2[C@@H](OC(C)=O)CCCC[C@@H]2N1S(=O)(=O)c1ccc(C)cc1` (racemic), for which the results for the inhibition at 50 µM in data set [1] and in data set [3] were 73% and 60%, respectively. In addition, the “Ratio CC50/EC50” value in data set [2] stood at 7.3; in data set [6] it was 7.7. In addition, the EC50 came out at 27.2 µM in data set [4] and 25.8 µM in data set [7]. Moreover, the CC50 at 48 h in data set [5] was over 200 µM.
In the case of `CCOC(=O)[C@@H]1C[C@@H]2/C(=N/NC(N)=S)CCCC[C@@H]2N1S(=O)(=O)c1ccc(C)cc1` (racemic), the inhibition at 50 µM in data set [1] turned out to be 58%; in data set [3] it was 66%. Besides, the “Ratio CC50/EC50” value is given as 14 in data set [2] and 17.3 in data set [6]. The EC50 in data set [4] was 14.3 µM; in data set [7], 11.6 µM. The same compound displayed a CC50 at 48 h in data set [5] of over 200 µM.
